# How the values were obtained:
# [1] = molecular target: Aldo-keto reductase family 1 member B1 (Bos taurus) (UniProt P16116); test: In vitro inhibition of aldose reductase from the partially purified bovine lens at 10e-5 M concentration
# Procedure, shortened: (§1)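 Bovine lens aldose reductase, partially purified, assayed spectrophotometrically following Hayman and Kinoshita. Each compound was tested at three concentrations, routinely in duplicate.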
# [2] = molecular target: Aldo-keto reductase family 1 member B1 (Bos taurus) (UniProt P16116); test: In vitro inhibition of aldose reductase from the partially purified bovine lens at 10e-6 M concentration; procedure, shortened: as §1
# [3] = molecular target: Aldo-keto reductase family 1 member B1 (Bos taurus) (UniProt P16116); test: In vitro inhibition of aldose reductase from the partially purified bovine lens at 10e-7 M concentration; procedure, shortened: as §1
# Rattus norvegicus [4] = test: In vivo inhibition of polyol accumulation in galactosemic rat diaphragm at dose 82 mg/kg administered perorally; assay type: functional; conditions: route oral
# Procedure, shortened: (§2)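 Rats received a diet of 20% galactose for 4 days, with compound mixed into the diet. Galactitol was measured in trichloroacetic acid extracts of lens, sciatic nerve and diaphragm by a modified Kraml–Cosyns method. Values are % reduction versus galactosemic controls, compared by Dunnett's multiple comparison.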
# Rattus norvegicus [5] = test: In vivo inhibition of polyol accumulation in galactosemic rat nerve at dose 82 mg/kg administered perorally; assay type: functional; conditions: route oral; procedure, shortened: as §2
# Rattus norvegicus [6] = test: In vivo inhibition of polyol accumulation in galactosemic rat diaphragm at dose 135 mg/kg administered perorally; assay type: functional; conditions: route oral; procedure, shortened: as §2
# Rattus norvegicus [7] = test: In vivo inhibition of polyol accumulation in galactosemic rat nerve at dose 151 mg/kg administered perorally; assay type: functional; conditions: route oral; procedure, shortened: as §2
# Rattus norvegicus [8] = test: In vivo inhibition of polyol accumulation in galactosemic rat diaphragm at dose 102 mg/kg administered perorally; assay type: functional; conditions: route oral; procedure, shortened: as §2
# Rattus norvegicus [9] = test: In vivo inhibition of polyol accumulation in galactosemic rat diaphragm at dose 99 mg/kg administered perorally; assay type: functional; conditions: route oral; procedure, shortened: as §2
# Rattus norvegicus [10] = test: In vivo inhibition of polyol accumulation in galactosemic rat nerve at dose 99 mg/kg administered perorally; assay type: functional; conditions: route oral; procedure, shortened: as §2
# Rattus norvegicus [11] = test: In vivo inhibition of polyol accumulation in galactosemic rats diaphragm; assay type: functional; conditions: read-out: ID50 (the source's name)
# Rattus norvegicus [12] = test: In vivo inhibition of polyol accumulation in galactosemic rats lens; assay type: functional; conditions: Lens of camera-type eye, read-out: ID50 (the source's name)
# Rattus norvegicus [13] = test: In vivo inhibition of polyol accumulation in galactosemic rats nerve; assay type: functional; conditions: read-out: ID50 (the source's name)
# Rattus norvegicus [14] = test: In vivo inhibition of polyol accumulation in galactosemic rat diaphragm at dose 6 mg/kg administered perorally; assay type: functional; conditions: route oral; procedure, shortened: as §2
# Rattus norvegicus [15] = test: In vivo inhibition of polyol accumulation in galactosemic rat nerve at dose 6 mg/kg administered perorally; assay type: functional; conditions: route oral; procedure, shortened: as §2
# Rattus norvegicus [16] = test: In vivo inhibition of polyol accumulation in galactosemic rat diaphragm at dose 83 mg/kg administered perorally; assay type: functional; conditions: route oral; procedure, shortened: as §2
# Rattus norvegicus [17] = test: In vivo inhibition of polyol accumulation in galactosemic rat nerve at dose 83 mg/kg administered perorally; assay type: functional; conditions: route oral; procedure, shortened: as §2
# Rattus norvegicus [18] = test: In vivo inhibition of polyol accumulation in galactosemic rat diaphragm at dose 90 mg/kg administered perorally; assay type: functional; conditions: route oral; procedure, shortened: as §2
# Rattus norvegicus [19] = test: In vivo inhibition of polyol accumulation in galactosemic rat nerve at dose 90 mg/kg administered perorally; assay type: functional; conditions: route oral; procedure, shortened: as §2
# Rattus norvegicus [20] = test: In vivo inhibition of polyol accumulation in galactosemic rat diaphragm at dose 105 mg/kg administered perorally; assay type: functional; conditions: route oral; procedure, shortened: as §2
# Rattus norvegicus [21] = test: In vivo inhibition of polyol accumulation in galactosemic rat nerve at dose 105 mg/kg administered perorally; assay type: functional; conditions: route oral; procedure, shortened: as §2
# Rattus norvegicus [22] = test: In vivo inhibition of polyol accumulation in galactosemic rat nerve at dose 78 mg/kg administered perorally; assay type: functional; conditions: route oral; procedure, shortened: as §2
# Rattus norvegicus [23] = test: In vivo inhibition of polyol accumulation in galactosemic rat diaphragm at dose 97 mg/kg administered perorally; assay type: functional; conditions: route oral; procedure, shortened: as §2
# Rattus norvegicus [24] = test: In vivo inhibition of polyol accumulation in galactosemic rat nerve at dose 97 mg/kg administered perorally; assay type: functional; conditions: route oral; procedure, shortened: as §2
# Rattus norvegicus [25] = test: In vivo inhibition of polyol accumulation in galactosemic rat diaphragm at dose 96 mg/kg administered perorally; assay type: functional; conditions: route oral; procedure, shortened: as §2
# Rattus norvegicus [26] = test: In vivo inhibition of polyol accumulation in galactosemic rat lens at dose 93 mg/kg administered perorally; assay type: functional, Lens of camera-type eye; conditions: route oral; procedure, shortened: as §2
# Rattus norvegicus [27] = test: In vivo inhibition of polyol accumulation in galactosemic rat nerve at dose 93 mg/kg administered perorally; assay type: functional; conditions: route oral; procedure, shortened: as §2
# Rattus norvegicus [28] = test: In vivo inhibition of polyol accumulation in galactosemic rat diaphragm at dose 112 mg/kg administered perorally; assay type: functional; conditions: route oral; procedure, shortened: as §2
# Rattus norvegicus [29] = test: In vivo inhibition of polyol accumulation in galactosemic rat nerve at dose 112 mg/kg administered perorally; assay type: functional; conditions: route oral; procedure, shortened: as §2
Compound,inhibition [1],inhibition [2],inhibition [3],also measured
COC(=O)c1c(OCC(=O)O)nc(C(C)(C)C)nc1SC,13%,2%,,
CC(C)Sc1nc(C(C)(C)C)nc(OCC(=O)O)c1C#N,92%,91%,89%,Reduction (Rattus norvegicus [4]): 19%; Reduction (Rattus norvegicus [5]): 37%
Cc1nc(N2CCC(Cc3ccccc3)CC2)c(C#N)c(=O)n1CC(=O)O,90%,88%,81%,
CSc1nc(C(C)C)n(CC(=O)O)c(=O)c1C#N,96%,96%,94%,
CC(C)(C)c1nc(OCC(=O)O)c(C#N)c(SCc2ccc(Br)cc2)n1,95%,95%,95%,Reduction (Rattus norvegicus [6]): 58%
Cc1nc(NCc2ccccc2)c(C#N)c(=O)n1CC(=O)O,96%,90%,76%,
CSc1nc(C)nc(OCC(=O)O)c1C#N,90%,84%,55%,
N#Cc1c(OCC(=O)O)nc(-c2cccc3ccccc23)nc1-c1ccccc1,79%,76%,53%,
CSc1nc(CC(C)(C)C)nc(OCC(=O)O)c1C#N,95%,96%,85%,
N#Cc1c(Cc2cccc3ccccc23)nc(-c2cccc3c(Br)cccc23)n(CC(=O)O)c1=O,93%,85%,46%,Reduction (Rattus norvegicus [7]): 30%
CC(C)Sc1nc(C(C)C)n(CC(=O)O)c(=O)c1C#N,96%,97%,91%,
Cc1nc(NCc2cccnc2)cc(=O)n1CC(=O)O,53%,18%,,
CSc1nc(C2CCCCC2)n(CC(=O)O)c(=O)c1S(=O)(=O)c1ccccc1,3%,0%,,
COC(=O)c1c(SC)nc(C2CCCCC2)n(CC(=O)O)c1=O,5%,1%,,
Cc1nc(NCc2cccnc2)c(C#N)c(=O)n1CC(=O)O,88%,90%,30%,
CSc1nc(C)n(CC(=O)O)c(=O)c1C#N,86%,84%,74%,
CC(C)c1nc(SCc2ccccc2)c(C#N)c(=O)n1CC(=O)O,96%,98%,94%,Reduction (Rattus norvegicus [8]): 38%

Compound,inhibition [1],inhibition [2],inhibition [3],also measured
Cc1nc(N2CCN(Cc3ccccc3)CC2)c(C#N)c(=O)n1CC(=O)O,92%,89%,64%,
CC(C)(C)c1nc(OCC(=O)O)c(C#N)c(SCc2ccc(Br)cc2F)n1,98%,93%,93%,Reduction (Rattus norvegicus [9]): 47%; Reduction (Rattus norvegicus [10]): 28%
COc1ccc2c(C(=S)N(C)CC(=O)O)cccc2c1C(F)(F)F [TOLRESTAT],,,,ED50 (Rattus norvegicus [11]): 1.5 mg/kg; ED50 (Rattus norvegicus [12]): 178 mg/kg; ED50 (Rattus norvegicus [13]): 8 mg/kg; Reduction (Rattus norvegicus [14]): 90%; Reduction (Rattus norvegicus [15]): 53%
CSc1nc(C(C)(C)C)nc(OCC(=O)O)c1C#N,89%,88%,82%,Reduction (Rattus norvegicus [16]): 32%; Reduction (Rattus norvegicus [17]): 35%
CSc1nc(C2CCCCC2)n(CC(=O)O)c(=O)c1C#N,98%,,89%,Reduction (Rattus norvegicus [18]): 42%; Reduction (Rattus norvegicus [19]): 47%
CC(C)(C)c1nc(OCC(=O)O)c(C#N)c(SCC2CCCCC2)n1,97%,96%,88%,Reduction (Rattus norvegicus [20]): 60%; Reduction (Rattus norvegicus [21]): 70%
CSc1nc(C(C)C)nc(OCC(=O)O)c1C#N,98%,97%,88%,Reduction (Rattus norvegicus [22]): 37%
Cc1nc(NCC2CCCCC2)c(C#N)c(=O)n1CC(=O)O,93%,91%,72%,
CC(C)(C)c1nc(OCC(=O)O)c(C#N)c(SCc2ccccc2)n1,86%,85%,82%,Reduction (Rattus norvegicus [23]): 67%; Reduction (Rattus norvegicus [24]): 46%
CSc1nc(C(C)(C)C)nc(OCC(=O)O)c1C(N)=O,81%,42%,10%,
Cc1nc(-c2ccccc2)nc(OCC(=O)O)c1C#N,92%,88%,79%,
CSc1nc(-c2ccccc2)nc(OCC(=O)O)c1C#N,92%,87%,75%,Reduction (Rattus norvegicus [25]): 55%
N#Cc1c(SCc2ccc(Br)cc2F)nc(C2CCCCC2)n(CC(=O)O)c1=O,96%,,92%,Reduction (Rattus norvegicus [26]): 15%; Reduction (Rattus norvegicus [27]): 50%
N#Cc1c(-c2ccccc2)nc(-c2cccc3ccccc23)n(CC(=O)O)c1=O,84%,68%,29%,
CCCCCCSc1nc(C(C)(C)C)nc(OCC(=O)O)c1C#N,,,,Reduction (Rattus norvegicus [28]): 60%; Reduction (Rattus norvegicus [29]): 43%
N#Cc1c(-c2ccccc2)nc(-c2cccc3c(Br)cccc23)n(CC(=O)O)c1=O,82%,71%,22%,
Cc1nc(-c2cccc3ccccc23)nc(OCC(=O)O)c1C#N,93%,85%,46%,

# Reference: ChEMBL document CHEMBL1124992, “(Pyrimidinyloxy)acetic acids and pyrimidineacetic acids as a novel class of aldose reductase inhibitors” (J Med Chem, 1990)
